IDH1 R132H inh – IDH1 R132H (human) inhibition. O75874. IDH1 R132H reductase, diaphorase/resazurin fluorescence, 60 min. inhibition, % at 10 µM. 70,000 tested, 0.18% active; in the data active means inhibition above about 34%; inconclusive means no clear call, values can overlap the other calls; inactive means below about 11%;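 further: 0% = DMSO and 100% = no enzyme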
KDM4C inh – inhibitors of human demethylase GASC-1 KDM4C. inhibition, % at 12.5 µM. Q9H3R0. GST-KDM4C 2-372, H3K9me3 peptide, LANCE TR-FRET. 96,000 tested, 0.15% active. AID 720574;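 active means mean replicate inhibition above about 25%, with at least 55% of replicates also reaching it, limit read from the data, passing the limit was not always enough; inconclusive means only one of those two conditions met; inactive means neither condition met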
Target sequence (Q9H3R0 2-372 limits assumed): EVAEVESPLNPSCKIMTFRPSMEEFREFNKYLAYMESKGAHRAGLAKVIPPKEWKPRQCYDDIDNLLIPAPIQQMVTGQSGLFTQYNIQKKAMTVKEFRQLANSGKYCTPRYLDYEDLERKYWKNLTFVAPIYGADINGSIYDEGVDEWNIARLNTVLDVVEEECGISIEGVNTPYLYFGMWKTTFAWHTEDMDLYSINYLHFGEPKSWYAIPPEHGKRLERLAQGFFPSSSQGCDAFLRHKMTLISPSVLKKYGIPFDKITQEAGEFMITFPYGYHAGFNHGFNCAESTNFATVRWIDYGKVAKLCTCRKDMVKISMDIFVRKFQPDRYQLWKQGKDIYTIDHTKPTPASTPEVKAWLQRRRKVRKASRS
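System – N-terminal GST-fused human GASC-1 (KDM4C) fragment, residues 2-372 · Input – enzyme final amount 10 nM · Technique – LANCE TR-FRET, Eu antibody, ULight-streptavidin, EDTA, ex 340 nm, em 618/671 nm · Medium – HEPES buffer, pH 7.5, plus ascorbate · Incubation – enzyme reaction 30 min, then detection 60 min, both room temperature · Reagent – H3K9me3 peptide with Fe(II)/2OG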
T cruzi growth-1 – inhibitors of T. cruzi proliferation. inhibition, % at 8.34 µM. T. cruzi beta-gal in NIH3T3, GalScreen luminescence, 90 h. 77,000 tested, 5.9% active;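 active means mean inhibition above about 93%, with at least 55% of replicates each passing it, limit read from the data, passing the limit was not always enough; inconclusive means only one of those two conditions holds; inactive means neither condition holds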
T cruzi growth-2 – Trypanosoma cruzi proliferation inhibition | shares compounds with T cruzi growth-1 | T. cruzi beta-gal in NIH3T3, GalScreen luminescence, 90 h | inhibition, % at 8.35 µM | 5,600 tested, 72% active | AID 651739;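 active means mean replicate inhibition above about 95% and at least 55% of replicates individually reaching it, limit read from the data; inconclusive means only one of the two criteria is met; inactive means neither criterion is met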
T cruzi growth-3 – inhibitors of T. cruzi proliferation; shares compounds with T cruzi growth-1; T. cruzi beta-gal in NIH3T3, GalScreen luminescence, 90 h; inhibition, % at 2.09 µM; 5,600 tested, 21% active;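 active means mean inhibition above about 95%, with at least 55% of replicates also reaching it, limit read from the data; inconclusive means meets just one of the two conditions; inactive means meets neither condition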;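 further: plate controls were neutral control median for no effect and positive control median for full effect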
3T3 cytotox – NIH/3T3 (mouse) viability loss; shares compounds with T cruzi growth-1; NIH/3T3 viability, CellTiter-Glo ATP luminescence, 90 h; cytotoxicity (signal decrease), % at 8.35 µM; 5,600 tested, 14% active; AID 651742;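 active means mean signal decrease across replicates above about 35% based on untreated-well scatter, with enough replicates individually passing, limit read from the data; inconclusive means no rule stated though some were filed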;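 further: 0% = median of neutral control wells and 100% = median of positive control wells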
3T3 cytotox 2 – kills mouse NIH/3T3 fibroblasts; inhibition, % at 24.9 µM; NIH/3T3 viability, CellTiter-Glo ATP luminescence, 90 h; shares compounds with T cruzi growth-1; AID 651744; 5,600 tested, 56% active;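 active means mean loss of cell viability signal at or above a set limit, and enough replicates individually reaching it; inconclusive means meets only the mean limit or only the replicate share; inactive means meets neither condition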;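 further: 0% = median of neutral control wells and 100% = median of positive control wells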
Numbers without * were called inactive. This excerpt belongs to a sample that is enriched for hits.

For CCCN(C)C[C@@H]1Oc2cc(C#CC(C)C)ccc2S(=O)(=O)N([C@@H](C)CO)C[C@H]1C the results were IDH1 R132H inh -0.7, KDM4C inh 0.5, T cruzi growth-1 102.0*, T cruzi growth-2 111.0*, T cruzi growth-3 90.9, 3T3 cytotox 9.7 and 3T3 cytotox 2 104.5*.
Screening Cc1ccccc1-c1ccc([C@H]2[C@@H](CO)N3CCCCN(C(=O)NC4CCCC4)C[C@@H]23)cc1 returned KDM4C inh 0.0, T cruzi growth-1 106.0*, T cruzi growth-2 108.1*, T cruzi growth-3 92.9, 3T3 cytotox 17.1 and 3T3 cytotox 2 80.8*.
`COc1ccccc1NC(=O)N1CC[C@H]2[C@@H]1c1cc(-c3ccc(F)cc3)ccc1N(C)[C@H]2CO` gave KDM4C inh 0.7, T cruzi growth-1 100.8*, T cruzi growth-2 106.1*, T cruzi growth-3 inconclusive, 3T3 cytotox 8.7 and 3T3 cytotox 2 28.5*.
Screening CS(=O)(=O)Nc1ccc2oc3ncccc3c(=O)c2c1 returned IDH1 R132H inh -0.1.
Screening C[C@H](CO)N1C[C@H](C)[C@@H](CN(C)Cc2cncnc2)Oc2ncc(-c3cccc(C#N)c3)cc2C1=O returned IDH1 R132H inh -0.1, KDM4C inh 0.4 and T cruzi growth-1 24.9.
Screening COc1ccccc1-c1ccc([C@@H]2[C@@H](CO)N3CCCCN(C(=O)CN4CCOCC4)C[C@H]23)cc1 returned KDM4C inh -0.5 and T cruzi growth-1 32.4.
`COCC(=O)N(C)C[C@H]1Oc2ncc(C#Cc3cccnc3)cc2C(=O)N([C@@H](C)CO)C[C@@H]1C` gave IDH1 R132H inh 0.9, KDM4C inh 6.9 and T cruzi growth-1 56.5.
For CCCNC(=O)N(C)C[C@H]1Oc2ncc(-c3ccc(OC)cc3)cc2C(=O)N([C@@H](C)CO)C[C@H]1C the results were IDH1 R132H inh 0.1, KDM4C inh 6.2 and T cruzi growth-1 24.6.
Screening CC(C)NC(=O)N1CCCCN2[C@@H](CO)[C@H](c3ccc(C#Cc4ccccc4)cc3)[C@@H]2C1 returned KDM4C inh -0.9, T cruzi growth-1 105.6*, T cruzi growth-2 107.9*, T cruzi growth-3 78.2, 3T3 cytotox 27.2 and 3T3 cytotox 2 104.8*.
For N#C[C@@H]1N[C@@H](CO)[C@@H]1c1ccc(-c2ccccc2F)cc1 the results were KDM4C inh -1.5, T cruzi growth-1 inconclusive, T cruzi growth-2 11.1, T cruzi growth-3 -6.5, 3T3 cytotox -5.6 and 3T3 cytotox 2 -0.2.
Screening Cc1cc(N2CCCC2)ccc1/C=C(/C#N)c1ccc(F)cc1 returned IDH1 R132H inh 0.2.
COc1ccc(OC)c(S(=O)(=O)N2CCC(C(=O)Nc3ccc(OC)c(Cl)c3)CC2)c1 was read as IDH1 R132H inh 0.0.
Screening Cc1ccc(S(=O)(=O)N(C)C[C@H]2OCCCC[C@@H](C)Oc3ccc(NC(=O)NC4CCCCC4)cc3C(=O)N([C@H](C)CO)C[C@H]2C)cc1 returned KDM4C inh -1.2, T cruzi growth-1 98.7*, T cruzi growth-2 104.9*, T cruzi growth-3 inconclusive, 3T3 cytotox -33.7 and 3T3 cytotox 2 13.8.
For CC(=O)Nc1ccccc1NC(=O)COc1ccc(Br)cc1Cl the results were IDH1 R132H inh 0.0.
Screening C[C@@H]1CN([C@@H](C)CO)C(=O)c2cccc(NC(=O)c3ccc(-c4nccs4)cc3)c2O[C@@H]1CN(C)Cc1ccc(C(F)(F)F)cc1 returned IDH1 R132H inh 0.4, KDM4C inh -3.0, T cruzi growth-1 inconclusive, T cruzi growth-2 110.9*, T cruzi growth-3 102.4*, 3T3 cytotox -55.8 and 3T3 cytotox 2 7.2.
Screening C[C@H]1CCCCO[C@H](CN(C)Cc2ccccc2)[C@@H](C)CN([C@@H](C)CO)C(=O)c2cc(NC(=O)Nc3ccccc3)ccc2O1 returned KDM4C inh -1.4.
`O=C(c1cccc(F)c1)N1CCCCN2[C@H](CO)[C@H](c3ccc(-c4cccnc4)cc3)[C@H]2C1` gave KDM4C inh 1.3 and T cruzi growth-1 60.3.
For O=C(C[C@@H]1CC[C@H]2[C@@H](COC[C@H](O)CN2C(=O)Nc2ccc(Cl)c(Cl)c2)O1)NCc1ccc(Cl)cc1 the results were KDM4C inh -1.7 and T cruzi growth-1 83.8.

High-throughput results: PubChem BioAssay, Broad Institute
